ABCB6 inh MLPCN = ABCB6 transporter inhibitors, primary screen, K562-ABCB6 cells, flow cytometry, MLPCN library. ATP-binding cassette sub-family B member 6 (Homo sapiens), Q9NP58. K562-ABCB6 porphyrin accumulation, 1 h; stronger effect = lower value. fluorescence ratio to DMSO, % at 10 µM. hit rate 0.19% among 360,000. AID 602162, 2011;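 active = fluorescence ratio to DMSO below 75%, the collection mean minus 3 SD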;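 note: signal is porphyrin accumulated inside mitochondria; lower ratio means ABCB6 inhibition with less porphyrin fluorescence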
iPSC survival up = enhancers of single-cell hiPSC survival, primary screen, ATPlite luminescence | 100% = ROCK inhibitor wells, 0% = DMSO | survival enhancement, % at 20 µM | hit rate 0.044% among 360,000; in the data active = survival enhancement above about 18%;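 note: cells exposed to compounds for 16 hours before the ATP read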
TbMetRS inhib = T. brucei MetRS inhibitors, primary screen, biochemical, luminescence; hit rate 0.4% among 360,000; inhibition, % at 11.9 µM; methionyl-tRNA synthetase (Trypanosoma brucei brucei); purified T. brucei MetRS, ATP depletion, Kinase-Glo luminescence; AID 624268, 2012;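 active = inhibition above a per-plate cutoff of the control wells' mean inhibition plus 3 SD, cut at about 5.5% in these data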
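Material: parasite MetRS enzyme / Replication: singlicate, one well per compound / Signal: luminescence of leftover ATP / Schedule: 2 h aminoacylation at 25 °C after 15 min preincubation / Medium: HEPES-MgCl2-KCl buffer plus DTT, spermine, BSA, pyrophosphatase / Doses: 11.9 µM single point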
Granule exo inh = LAMP-1 surface exposure blockers, TALL-104 cells – cell-based, flow cytometry, MLPCN library, primary screen; TALL-104 LAMP-1 surface exposure; cells stimulated with thapsigargin and PMA; inhibition, % at 10 µM; hit rate 0.66% among 360,000; AID 651702, 2012;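 active = inhibition above about 55%, limit read from the data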
MC4R antagonist = MC4R antagonists of cAMP signaling, primary screen, cell-based, TR-FRET, antagonist arm of biased-ligand search. Melanocortin receptor 4 (Homo sapiens), P32245. MC4R-expressing cells, MTII-stimulated cAMP, LANCE TR-FRET. inhibition, % at 6.5 µM. hit rate 0.48% among 360,000. AID 540295, 2011;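 active = inhibition above its plate's cutoff, the mean of tested wells on that plate plus 3 SD, cut at about 29% in these data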
Target sequence (P32245 whole entry, looked up): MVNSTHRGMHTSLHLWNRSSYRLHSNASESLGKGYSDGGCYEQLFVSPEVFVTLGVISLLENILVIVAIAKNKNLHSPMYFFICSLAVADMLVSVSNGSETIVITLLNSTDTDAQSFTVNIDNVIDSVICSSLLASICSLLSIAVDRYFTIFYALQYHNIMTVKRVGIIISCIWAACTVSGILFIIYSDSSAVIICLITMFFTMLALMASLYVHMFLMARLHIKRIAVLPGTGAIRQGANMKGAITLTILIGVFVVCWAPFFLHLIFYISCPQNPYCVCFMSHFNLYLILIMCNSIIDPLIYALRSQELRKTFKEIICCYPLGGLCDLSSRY
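Assay system: human MC4R-expressing U2OS cells; reagent: Melanotan II stimulation of cells; dosing: 6.5 µM single dose; timing: compound 30 min, challenge 1 h, detection 1 h; signal: TR-FRET cAMP assay; replicates: one well per compound, no replicates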
MC4R ag barr = MC4R agonists recruiting beta-arrestin, primary screen, cell-based, luminescence, agonist arm of biased-ligand search. Melanocortin receptor 4 (Homo sapiens), P32245. U2OS MC4R beta-arrestin complementation; percent of melanotan II response, DMSO zero. activation, % at 8.9 µM. hit rate 0.98% among 360,000. AID 540308, 2011;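 active = activation above a per-plate cutoff, the mean activation of sample wells on that plate plus 3 SD, cut at about 8% in these data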
cAMP nonselect = nonselective cAMP signaling inhibitors, parental cells, counter-screen for MC4R biased antagonist project, cell-based, TR-FRET, U2OS, forskolin, triplicate; shares compounds with MC4R antagonist; LANCE TR-FRET; inhibition, % at 6.5 µM; hit rate 26% among 1,600;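 active = mean inhibition over triplicates above the low-control well mean plus 3 SD, set per campaign, cut at about 13% in these data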;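 note: signal is single emission at 671 nm which falls as cellular cAMP rises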
MC4R cAMP antag = MC4R cAMP antagonists, retest, confirmation, cell-based, TR-FRET; shares compounds with MC4R antagonist; inhibition, % at 6.5 µM; hit rate 27% among 1,600; MC4R-expressing cells, MTII-stimulated cAMP; in the data active = inhibition above about 29%
Each line names hits and unclear results; the compound was inactive in the other large screens (follow-up assays come after a bar, where shown). Hits are enriched below; roughly 2.6% of the tested compounds scored in any of these assays.

Cc1ccc(Nc2nnc(SCC(=O)N(C)C3CCS(=O)(=O)C3)s2)cc1 (stereo unspecified)	none
CCNC(=O)COC(=O)c1cc(S(=O)(=O)N2CCCc3ccccc32)ccc1Cl	MC4R antagonist 33.3 | cAMP nonselect 24.6 | MC4R cAMP antag 40.5
O=C(Nc1nccs1)c1ccc(Cl)nc1	none
CCOc1ccccc1C(=O)N1CCC(n2nnc3cc(C(F)(F)F)ccc32)CC1	none
CC1=C/C(=N\OS(=O)(=O)c2ccccc2)C(C)=CC1=O	Granule exo inh 99.1, MC4R antagonist 67.5 | cAMP nonselect 39.3 | MC4R cAMP antag 76.3
CCS(=O)(=O)c1ncc(Cl)c(C(=O)Nc2ccc(C)cc2)n1	none
COc1ccc(-n2c(SC3CCOC3=O)nc3ccccc32)cc1 (stereo unspecified)	MC4R antagonist 42.1 | cAMP nonselect inactive | MC4R cAMP antag inactive
Cc1sc2ncnc(N3CCC(C(=O)Nc4ccc(S(N)(=O)=O)cc4)CC3)c2c1C	none
COc1ccc(CC(=O)N/N=C(\C)CC(=O)Nc2ccc3c(c2)OCCO3)cc1OC	none
CC(=O)c1ccc(NC(=O)C2(S(=O)(=O)c3ccccc3)CC2)cc1	MC4R antagonist 30 | cAMP nonselect inactive | MC4R cAMP antag inactive
Cc1c(N=C2SCC(=O)N2/N=C\c2ccc(Br)cc2)c(=O)n(-c2ccccc2)n1C	MC4R antagonist 31.1 | cAMP nonselect inactive | MC4R cAMP antag inactive
C=CCSc1nc2c(N)ncnc2n1C1OC(CO)C(O)C1O (stereo unspecified)	MC4R antagonist 31 | cAMP nonselect inactive | MC4R cAMP antag inactive
O=C(Nc1cccc([N+](=O)[O-])c1)c1ccc2c(c1)C(=O)N(c1ccccn1)C2=O	MC4R antagonist 35 | cAMP nonselect inactive | MC4R cAMP antag inactive
Cc1[nH]c2ccccc2c1C(=O)C(=O)N1CC(C)OC(C)C1 (stereo unspecified)	none
NC(=O)COc1ccc2oc(=O)cc(-c3cc4ccccc4o3)c2c1	none
O=C1NCCN/C1=C\C(=O)c1ccc(Cl)cc1	none
N#CCC(=O)N/N=C/c1cccc(Oc2ccccc2)c1	none
O=C(O)c1cc(-c2cccnc2)nc2ccc(Br)cc12	MC4R antagonist 49 | cAMP nonselect 42 | MC4R cAMP antag 68
O=C1OCCC1Sc1nnc(-c2ccc(F)cc2)n1Cc1ccccc1 (stereo unspecified)	MC4R antagonist 32.1 | cAMP nonselect 25.8 | MC4R cAMP antag 32.3
COc1ccc(-n2c(-c3cccc(OC)c3)nc(=S)c3c2CCCC3)cc1	MC4R antagonist 30.9 | cAMP nonselect 16.8 | MC4R cAMP antag 32.5
COc1ccccc1N(C)S(=O)(=O)c1ccc(Cl)c(C(=O)NNC(=O)c2ccccc2O)c1	none
COc1ccc(N2CCN(C(c3ccccc3)c3nnnn3Cc3ccc(F)cc3)CC2)cc1 (stereo unspecified)	none
CC(C)Cc1ccc(C(C)/C=C2/CCC(CN3CCCCC3)C2=O)cc1 (stereo unspecified)	none
Cc1cc(NC(=O)COc2ccc3ccccc3c2Br)no1	MC4R antagonist 46 | cAMP nonselect 20 | MC4R cAMP antag 35
CC1CCN(C(=O)Cn2c(=O)n(Cc3ccco3)c(=O)c3sccc32)CC1	none
CS(=O)(=O)Nc1ccc(C(=O)Nc2ccc3c(c2)OCO3)cc1	none
Brc1ccc(-c2nnc(Cc3ccccc3)o2)cc1	none
O=C(O)CSc1nc2ccccc2nc1Cc1ccccc1F	MC4R antagonist 31 | cAMP nonselect inactive | MC4R cAMP antag inactive
COc1cccc(C(=O)Nc2sc(C(C)C)cc2C(N)=O)c1OC	MC4R antagonist 30 | cAMP nonselect inactive | MC4R cAMP antag inactive
Cc1ccc(-c2cc(NC(=O)CCl)n(-c3ccccc3)n2)cc1	none
CSc1ccc(S(=O)(=O)NCC(=O)OCCOc2ccccc2)cc1[N+](=O)[O-]	none
O=C(O)COc1ccc(/C=N/NC(=O)c2cccc3ccccc23)cc1	none
CCN(CC(=O)Nc1c(F)cccc1F)C(=O)CSCc1ccc(C)cc1	none
CCS(=O)(=O)c1ncc(Cl)c(C(=O)Nc2ccc(S(=O)(=O)N3CCCC(C)C3)cc2)n1 (stereo unspecified)	ABCB6 inh MLPCN 29, iPSC survival up 20, MC4R antagonist 41 | cAMP nonselect inactive | MC4R cAMP antag inactive
CC(C)C(CO)NC(=O)CC(=O)NC(CO)C(C)C (stereo unspecified)	MC4R antagonist 30 | cAMP nonselect inactive | MC4R cAMP antag inactive
COC(=O)CSc1nnc(-c2ccc(NS(=O)(=O)c3ccccc3)cc2)o1	MC4R antagonist 67.9 | cAMP nonselect inactive | MC4R cAMP antag 37.1
O=C(O)c1ccccc1C(=O)N1CCc2c([nH]c3ccccc23)C1C(F)(F)F (stereo unspecified)	none
Cc1cc(=O)n2c(C(=O)Nc3ccc(C)c(C)c3)c(C(=O)Nc3ccccc3)sc2n1	none
Cc1c(Cl)cccc1NC(=O)CCCn1cnc([N+](=O)[O-])n1	none
O=C(Cc1ccc(F)cc1)NCCc1cnc[nH]1	MC4R antagonist 31 | cAMP nonselect inactive | MC4R cAMP antag inactive
O=C(CNC(=O)c1ccc(Cl)cc1Cl)OCc1nc2ccccc2s1	MC4R antagonist 29 | cAMP nonselect 14 | MC4R cAMP antag inactive
CCNc1nc(NC(C)C)nc(Oc2ccc(=O)n(C)n2)n1	none
Cc1ccc2c(c1)S/C(=C\c1cccc[n+]1C)N2CCO	none
COC(=O)c1sccc1NC(=S)Nc1cccc(F)c1	none
COc1ccc(C2=NOC3(CC(=O)N(c4ccc(F)cc4)C3=O)C2)cc1 (stereo unspecified)	MC4R antagonist 29.3 | cAMP nonselect inactive | MC4R cAMP antag inactive
Cc1ccc(NC(=O)c2sc3ncn(CC(=O)N4CCN(c5ccccn5)CC4)c(=O)c3c2C)cc1	none

Assay outcomes deposited in PubChem by several laboratories.
